Assay results reported in ChEMBL document CHEMBL4346745, “Urea moiety as amide bond mimetic in peptide-like inhibitors of VEGF-A165/NRP-1 complex” (Bioorg Med Chem Lett, 2019).
Numbered stars: 1 amine (or outer) side, 2 acyl side, 3 side chain; on linkers, the order of the positions; unused ones are H or OH. Square brackets hold non-standard residues; d marks the D form. Side chains are listed from the residue outwards. Peptide text beside a SMILES is read from it. * marks the point of attachment. X1 = N=C(N)NCCC[C@H](N)CN*; ΔPro = O=C(O)[C@@H]1C=CCN1; Dab = NCC[C@H](N)C(=O)O; CO = O=C([*:1])[*:2]

What was measured:
Neuropilin-1 = Neuropilin-1 (Homo sapiens, UniProt O14786); experiment: Inhibition of biotinylated human VEGF-A165 binding to recombinant human NRP1 receptor after 2 hrs by chemiluminescence analysis relative to control
In short: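 ELISA-like competition format with chemiluminescent read-out of VEGF-A165 bound to NRP-1 in the presence of test peptidomimetic.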

[1] = Retention time in human plasma treated with 1 uM (S)-5-guanidino-2-((S)-1-((6S,15S,18R)-1,6,15-triamino-18-(2-aminoethyl)-1-imino-9,16-dioxo-2,8,10,17-tetraazanonadecane)-2,3-dihydro-1H-pyrrole-2-carboxamido)pentanoic acid at 1 uM after 96 hrs by LC-MS analysis; format: ADME, cell-free
In short: (§1)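 Compounds incubated in human plasma at 37 °C; aliquots withdrawn at selected time intervals up to 96 h and analysed by RP-HPLC and LC-MS to follow parent loss and the fragments formed.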

[2] = Retention time in human plasma treated with 1 uM (S)-2-((S)-1-((S)-1-((S)-2-amino-6-(3-((S)-2-amino-5-guanidinopentyl)ureido)hexanoyl)pyrrolidine-2-carbonyl)pyrrolidine-2-carboxamido)-5-guanidinopentanoic acid at 1 uM after 96 hrs by LC-MS analysis; format: ADME, cell-free; in short: as §1
[3] = Stability in human plasma assessed as enzymatic cleavage of Lys(epsilon)-Arg(U) bond at 1 uM after 96 hrs by LC-MS analysis; format: ADME, cell-free; in short: as §1
[4] = Drug metabolism in human plasma assessed as (S)-2-amino-6-(3-((S)-2-amino-5-guanidinopentyl)ureido)hexanoic acid metabolite formation at 1 uM after 96 hrs by LC-MS analysis; format: ADME, cell-free; in short: as §1
[5] = Metabolic stability in human plasma assessed as compound remaining at 1 uM after 96 hrs by RP-HPLC and LC-MS analysis relative to control; format: ADME, cell-free; settings: read-out: Stability; in short: as §1

Neuropilin-1, sequence (O14786 whole entry): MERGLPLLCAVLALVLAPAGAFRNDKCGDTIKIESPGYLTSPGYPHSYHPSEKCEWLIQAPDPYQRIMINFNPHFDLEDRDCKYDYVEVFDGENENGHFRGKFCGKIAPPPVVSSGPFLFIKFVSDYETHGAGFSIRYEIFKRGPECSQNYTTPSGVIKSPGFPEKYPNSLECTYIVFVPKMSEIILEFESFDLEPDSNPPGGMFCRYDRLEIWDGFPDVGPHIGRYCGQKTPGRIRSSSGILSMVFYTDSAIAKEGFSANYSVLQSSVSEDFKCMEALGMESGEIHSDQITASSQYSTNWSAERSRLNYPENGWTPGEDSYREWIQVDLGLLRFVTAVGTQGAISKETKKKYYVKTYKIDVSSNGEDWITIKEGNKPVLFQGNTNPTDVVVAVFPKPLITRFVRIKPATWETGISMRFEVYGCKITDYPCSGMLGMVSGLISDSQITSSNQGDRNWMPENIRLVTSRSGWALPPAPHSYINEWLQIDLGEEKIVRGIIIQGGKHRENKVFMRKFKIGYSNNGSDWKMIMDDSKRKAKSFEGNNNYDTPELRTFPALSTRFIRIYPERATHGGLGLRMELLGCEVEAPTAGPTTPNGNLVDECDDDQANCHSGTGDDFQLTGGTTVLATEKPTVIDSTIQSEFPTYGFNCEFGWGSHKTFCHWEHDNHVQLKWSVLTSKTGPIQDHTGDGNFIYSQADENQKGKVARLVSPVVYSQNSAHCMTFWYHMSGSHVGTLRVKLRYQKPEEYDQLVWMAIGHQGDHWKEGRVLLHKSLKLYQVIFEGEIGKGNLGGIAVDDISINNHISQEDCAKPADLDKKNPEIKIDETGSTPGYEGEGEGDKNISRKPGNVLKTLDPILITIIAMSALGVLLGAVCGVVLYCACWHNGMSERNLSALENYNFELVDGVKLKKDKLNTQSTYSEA

With `N=C(N)NCCC[C@H](N)CNC(=O)NCCCC[C@H](N)C(=O)N[C@H](CCN)C(=O)N1CC[C@H]1C(=O)N[C@@H](CCCNC(=N)N)C(=O)O` the IC50 (Neuropilin-1) was 26 µM.
In the case of `N=C(N)NCCC[C@H](N)CNC(=O)NCCCC[C@H](N)C(=O)O`, the Retention_time [1] is reported as 2.92 min and the Retention_time [2] is reported as 3 min.
With `N=C(N)NCCC[C@H](N)CNC(=O)NCCCC[C@H](N)C(=O)N[C@H](CCN)C(=O)N1C2CCCCC2C[C@H]1C(=O)N[C@@H](CCCNC(=N)N)C(=O)O` (stereo not given in full) the IC50 (Neuropilin-1) was 5.4 µM.
Work on `N=C(N)NCCC[C@H](NC(=O)[C@@H]1C=CCN1C(=O)[C@@H](N)CCN)C(=O)O` (H-[Dab]-[ΔPro]-Arg-OH) yielded a Retention_time [1] of 0.98 min.
With `N=C(N)NCCC[C@H](N)CNC(=O)NCCCC[C@H](N)C(=O)N[C@@H](CCN)C(=O)N1CC=C[C@H]1C(=O)O` the Retention_time [1] was 9.02 min.
With `N=C(N)NCCC[C@H](N)CNC(=O)NCCCC[C@H](N)C(=O)N1CCC[C@H]1C(=O)N1CCC[C@H]1C(=O)N[C@@H](CCCNC(=N)N)C(=O)O` (H-K([CO-X1])PPR-OH) the Stability [3] was “Stable”, the IC50 (Neuropilin-1) was 7.7 µM and the Drug metabolism [4] was “Metabolite_Detected”. It also gave a remaining at 96 h, 1 µM [5] of 40 to 45%.
